# Screening results (PubChem)
# Rows were chosen to be rich in hits. Some 1.3% of all compounds tested hit in one or more screens of this group.
# PLC-beta3 inh: inhibitors of human phospholipase C beta3; Q01970; Purified PLC-beta3, fluorogenic substrate, fluorescence; inhibition, % at 12.2 µM; 370,000 compounds, 0.18% hits; AID 720704; in the data active = inhibition above about 11%;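 note: 0% = median of compound wells on plate and 100% = full blocker control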
# Arr AP2 block: blocks beta-arrestin peptide binding to AP2 adaptin | FITC-arrestin peptide / GST-AP2 beads, flow cytometry; AP2 beta2 appendage carries R879A mutation | inhibition, % at 10 µM | 340,000 compounds, 0.31% hits;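 active = inhibition above a set limit, near 3 SD of compounds lacking own fluorescence, cut at about 54% in these data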;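 note: plate controls were DMSO wells for no effect and 5 µM unlabelled arrestin peptide for full effect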
#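 System: GST-tagged AP2 beta2-adaptin appendage (R879A) on 4 µm glutathione beads / Reagent: FITC-arrestin peptide, 50 nM / Detection: HyperCyt-sampled flow cytometry, FL1 channel, ex 488/em 535 nm / Timing: 12 min plus 1 h, RT / Buffer or medium: PBS plus Tween 20 (0.05%) and BSA (0.1%)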
# NTR1 ag: NTR1 (human) agonism | activation, % at 20 µM | P30989 | NTR1-U2OS beta-arrestin-GFP spot imaging, agonist mode | 330,000 compounds, 0.17% hits | AID 493036;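 active = activation at or above 40% of the spot to cytoplasm intensity ratio, with at least 20 cells analyzed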;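 note: 0% = DMSO without peptide and 100% = 100 nM NTR1 peptide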
# PLC-gamma1 inh: PLC-gamma1 (human) inhibition, primary screen | P19174 | purified PLC-gamma1, fluorogenic substrate, fluorescence | inhibition, % at 12.2 µM | 370,000 compounds, 0.84% hits
# Target sequence (P19174 whole entry, looked up): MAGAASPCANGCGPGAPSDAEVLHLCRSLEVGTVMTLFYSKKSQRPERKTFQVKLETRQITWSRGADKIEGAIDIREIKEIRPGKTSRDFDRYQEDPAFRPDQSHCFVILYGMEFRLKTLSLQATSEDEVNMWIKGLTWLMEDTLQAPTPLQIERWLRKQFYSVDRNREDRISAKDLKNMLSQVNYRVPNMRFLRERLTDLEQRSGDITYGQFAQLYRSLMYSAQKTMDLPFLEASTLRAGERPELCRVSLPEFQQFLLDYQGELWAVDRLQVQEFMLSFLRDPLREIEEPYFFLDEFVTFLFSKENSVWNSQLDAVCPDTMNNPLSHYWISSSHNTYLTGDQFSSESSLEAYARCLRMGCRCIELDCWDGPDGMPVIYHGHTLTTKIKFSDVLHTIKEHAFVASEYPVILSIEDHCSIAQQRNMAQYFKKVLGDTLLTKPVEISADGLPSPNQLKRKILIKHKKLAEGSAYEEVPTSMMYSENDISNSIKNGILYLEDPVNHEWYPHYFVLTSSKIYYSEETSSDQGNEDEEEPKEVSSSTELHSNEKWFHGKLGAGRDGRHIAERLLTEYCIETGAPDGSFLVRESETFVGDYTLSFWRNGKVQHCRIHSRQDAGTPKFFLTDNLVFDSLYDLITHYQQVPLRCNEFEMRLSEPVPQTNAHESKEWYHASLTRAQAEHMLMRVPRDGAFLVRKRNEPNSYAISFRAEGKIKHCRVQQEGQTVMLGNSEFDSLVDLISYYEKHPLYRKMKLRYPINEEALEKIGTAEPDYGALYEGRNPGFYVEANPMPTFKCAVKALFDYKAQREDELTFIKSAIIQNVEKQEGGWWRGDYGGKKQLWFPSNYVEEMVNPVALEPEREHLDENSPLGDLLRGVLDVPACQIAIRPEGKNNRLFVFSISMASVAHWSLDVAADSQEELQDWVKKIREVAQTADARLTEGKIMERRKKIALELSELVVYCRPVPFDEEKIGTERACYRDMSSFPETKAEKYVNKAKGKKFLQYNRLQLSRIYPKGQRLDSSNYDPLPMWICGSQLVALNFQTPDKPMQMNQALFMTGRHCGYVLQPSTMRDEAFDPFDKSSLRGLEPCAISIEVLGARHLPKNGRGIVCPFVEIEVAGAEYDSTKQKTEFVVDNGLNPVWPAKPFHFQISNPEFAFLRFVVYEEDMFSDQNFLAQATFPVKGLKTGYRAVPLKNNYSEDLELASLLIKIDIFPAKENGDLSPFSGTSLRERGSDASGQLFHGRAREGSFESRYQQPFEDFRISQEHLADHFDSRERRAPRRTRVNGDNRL
# PLCg1 ctr: PLC-gamma1 inhibition, counter-screen for PLC-beta3 hits; shares compounds with PLC-gamma1 inh; purified PLC-gamma1, fluorogenic substrate, fluorescence; inhibition, % at 12.3 µM; 3,300 compounds, 3.1% hits; AID 743258
# PLCbeta3 conf: confirmation of human PLC-beta3 inhibitors | 3,300 compounds, 1% hits | shares compounds with PLC-gamma1 inh | inhibition, % at 12.3 µM | purified PLC-beta3, fluorogenic substrate fluorescence; in the data active = inhibition above about 11%
# * hit, by the source's call; i = inactive; · = no result given. Cut-off read from the data, not from the text of the source, unless noted: active = inhibition above about 9.5%; inactive = the rest.
SMILES,PLC-beta3 inh,Arr AP2 block,NTR1 ag,PLC-gamma1 inh,PLCg1 ctr,PLCbeta3 conf
Cc1cc(C(=O)NNC(=S)NCC2CCCO2)cs1 (stereo not drawn),5,-3,-1,3,·,·
CS(=O)(=O)N(CCc1ccccc1)CC(=O)N1CCCCCC1,13*,·,·,2,-7,-3
C=CC[C@@H](CC(=O)N[C@H](CO)Cc1ccccc1)C(=O)N[C@@H](COC(=O)[C@H](CC=C)CC(=O)OC(C)(C)C)Cc1ccccc1,4,-9,9,9.5*,-7,1
CCCCNC(=O)C1(C(=O)c2ccc(OC)cc2)CC(C(=O)OCC)=NO1 (stereo not drawn),1,·,·,3,·,·
CC1CCCC(C)N1C(=O)COC(=O)c1ccc(O)cc1 (stereo not drawn),0,1,-1,20*,-8,-2
COC(=O)c1cc(-c2ccc(C(C)=O)cc2)c(=O)n2c1CCC2,i,·,·,i,·,·
CCCCC(O)(CCCC)C(=O)NN(C(=O)OCC)c1ccccc1,0,-18,2,-1,·,·
c1ccc(Cn2ncc3c(N4CCN(c5ccccc5)CC4)ncnc32)cc1,1,·,·,11*,-6,-5
COc1ccc(NC(=O)c2sc3cc(C(F)(F)F)cnc3c2-c2cccs2)cc1,1,33,2,11*,-26,-25
FC(F)(F)c1ccccc1N/N=C/c1cccnc1,-3,23,0,10*,1,-2
O=c1oc2ccccc2c(O)c1C=NCc1ccccn1,9,2,-1,12*,1,1
CCCCCCCCCCCCCCCC[n+]1ccc(C(N)=O)cc1,5,13,1,6,·,·
N#Cc1cc(-c2ccccc2)nnc1Oc1ccccc1,-2,7,1,13*,-7,-4
Cc1noc(C)c1-c1nnc(-c2ccc(C(F)(F)F)cc2)o1,1,12,0,10*,5,2
CCOC(=O)c1cccc(NC(=O)CN(c2ccc(OC)cc2)S(=O)(=O)c2c(C)noc2C)c1,4,-6,1,2,·,·
Cc1ccccc1NC(=S)c1nc2ccccc2[nH]1,3,23,·,10*,0,1
CCCCCCCCS(=O)C1CCS(=O)(=O)C1 (stereo not drawn),-1,-14,0,-3,·,·
O=C(NC1CCCCC1)O[C@H]1CC[C@@]23CCCN2C(=O)CCC[C@H]3C1,4,·,·,2,·,·
C(=C\c1ccccc1)/C=N/n1cnnc1,-2,1,3,10*,8,4
O=C1/C(=C\c2cccs2)SC(=S)N1C1CCS(=O)(=O)C1 (stereo not drawn),0,8,1,9.8*,-1,0
CCOC(=O)C1(CC2CC2)CCN(S(=O)(=O)C[C@]23CC[C@H](CC2=O)C3(C)C)CC1,5,-7,3,12*,-1,2
C[N+]1([O-])[C@@H]2Cc3cc4c(cc3[C@@H]1Cc1cc3c(cc12)OCO3)OCO4 (stereo partly drawn),12*,-4,1,1,-2,-4
C=C1CC2(CC(c3ccccc3)OC(c3ccccc3)C2)OC1=O (stereo not drawn),10,-10,·,13*,-2,-2
O=C(N/C(=C/c1ccc(Cl)cc1)C(=O)N1CCOCC1)c1ccccc1,-6,5,0,0,·,·
O=C(N[C@@H](Cc1ccccc1)C(=O)NC1CC1)c1ccc(Cl)cc1,-3,2,1,10*,0,1
SMILES,PLC-beta3 inh,Arr AP2 block,NTR1 ag,PLC-gamma1 inh,PLCg1 ctr,PLCbeta3 conf
C=CC[C@@H](CC(=O)N[C@@H](CO)Cc1ccccc1)C(=O)N[C@H](COC(=O)[C@@H](CC=C)CC(=O)OC(C)(C)C)Cc1ccccc1,-1,35,2,2,·,·
CCOc1ccccc1N1CCN(C(=S)NCc2ccccc2)CC1,4,45,5,9.7*,-2,-2
CC(=O)N1CCN(C(=O)CSc2nc3cccnc3n2C)CC1,1,·,·,1,·,·
Cc1nn(-c2ccccc2)c2sc(C(=O)NC3CCCc4ccccc43)cc12 (stereo not drawn),-3,·,·,-3,·,·
CCC1CCCCN1C(=O)N[C@@H](CCSC)C(=O)OC (stereo partly drawn),3,6,-1,-1,·,·
CCOC(=O)CC[C@@H]1CC[C@]2(CCCN(C(=O)C3CCCCC3)C2)O1,-5,·,·,4,·,·
O=C1/C(=C/c2ccco2)SC(=S)N1c1cccnc1,-18,6,·,12*,-1,-14
CCc1cccc2c(C(C)c3ccccc3O)c[nH]c12 (stereo not drawn),-7,·,·,-2,·,·
CN(C)c1ccc(CNC(=O)C2(C)Cc3c(-c4ccccc4)ccnc3O2)cc1 (stereo not drawn),1,·,·,-1,·,·
Cc1ccc(NC(=S)NC(=O)C2CCCCC2)c(Br)c1,15*,-11,10,16*,1,1
CC1(C)C2CCC1(CS(=O)(=O)N1CCC(C(N)=O)CC1)C(=O)C2 (stereo not drawn),-6,4,5,-1,·,·
O=C(CSc1nnc(COc2ccccc2)n1-c1ccccc1)Nc1ccc2c(c1)OCO2,0,·,·,0,·,·
CCOC(=O)CN1C(=O)S/C(=C/c2ccco2)C1=O,-9,-3,1,-5,·,·
CN1CCN(CC(=O)Nc2c(C(=O)C3CC3)oc3ccccc23)CC1,5,-1,0,11*,-4,-1
Cc1cc(C(=O)NNC(=S)NCC(C)C)cs1,13*,30,-1,0,-4,14*
CN(C)c1ccc(CNC(=O)C2(C)Cc3c(-c4cccc(C(N)=O)c4)ccnc3O2)cc1 (stereo not drawn),0,·,·,10.0*,-5,-3
CCCCOC(=O)CSc1nc2c(c(=O)[nH]c(=O)n2C)n1C/C=C(\C)Cl,6,-2,5,13*,2,3
CCS(=O)(=O)N1CCC(C(=O)NCCCN2CCC(Cc3ccccc3)CC2)CC1,1,11,0,11*,-2,-2
COc1cccc(CNCc2ccc(OC)c3ccccc23)c1OC,-3,12,1,5,·,·
COc1cccc(-c2nnc(SCC(=O)Nc3cccc4ccccc34)n2Cc2ccco2)c1,-5,·,·,5,·,·
Cc1cc(C)cc(N(CC(=O)NC2CCC(C)CC2)S(=O)(=O)c2ccc(C)c(C)c2)c1 (stereo not drawn),3,·,·,0,·,·
CCCCCCCCN1CCS(=O)(=O)N(Cc2ccc(C(F)(F)F)cc2)C(C(=O)OC)C1 (stereo not drawn),1,·,·,-3,·,·
c1nc(NC[C@@H]2CCCO2)c2cc(-c3ccc4c(c3)OCO4)ccc2n1,-169,·,·,-113,·,·
Clc1ccc(-c2csc(Nc3cccnc3)n2)cc1,7,8,1,10*,0,0
O=Cc1c[nH]c2ncccc12,-7,18,0,10*,-5,-2
CCOC(=O)N(NC(=O)C(O)(c1ccccc1)c1ccccc1)c1ccccc1,8,4,0,14*,-1,4
